# Shown is part of a subset that was picked to be rich in hits.
# HUVEC inhibit – blocks proliferation of human endothelial cells; HUVEC proliferation, CellTiter-Glo luminescence, 72 h; hits give low values; viability, % at 10 µM (by protocol); 1.1% of 86,000 active; AID 648;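 active means viability at or below 30%; inactive means viability above 30%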;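 further: 100% = median luminescence of DMSO-only cell control wells on each plate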
# bCat KO growth – beta-catenin-lacking colon tumor cell growth suppression; 1.5% of 140,000 active; HCT116 beta-catenin knockout viability, CellTiter-Glo, 60 h; hits give low values; viability, % at 10 µM;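 active means viability at or under a set limit, the compound median less 4 SD, cut at about 6% in these data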;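 further: 0% = Hyamine 1622 control at 20 µM and 100% = untreated cell control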
# H69AR inhibit – growth inhibitors of human H69AR lung tumor cells; H69AR lung tumor viability, ATP luminescence, 72 h; hits give low values; viability, % at 10 µM; 6% of 85,000 active; AID 598;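 active means viability at or below 40%; inactive means viability above 40%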;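 further: multidrug resistant small cell line overexpressing MRP-1 efflux transporter; 100% = mean luminescence of untreated control wells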
# Fibroblast inh – blocks proliferation of human lung fibroblasts; LL 47 human lung fibroblast viability, ATP luminescence; hits give low values; viability, % at 10 µM; 1.1% of 85,000 active;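 active means viability at or below 50% in the single dose screen; inactive means viability above 50%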;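 further: compound exposure lasted 72 h before the ATP readout; 100% = median luminescence of untreated cell-only wells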
#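 Benchmarks: Cell-only wells, no compound | Test system: LL 47 human lung fibroblasts, passage 12 or lower | Input: 1,150 cells/well | Measured by: CellTiter-Glo luminescence measuring cellular ATP | Medium: IMEM, 15% FBS supplement | Schedule: Overnight attachment after seeding, then 72 h compound exposure at 37 °C | Doses: Compound addition at 0.1% DMSO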
# PTEN del growth – PTEN-deleted cell growth suppression. viability, % at 10 µM. HCT116 PTEN-null viability, CellTiter-Glo, 60 h; hits give low values. 1.2% of 140,000 active;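 active means viability at or below a set limit, 4 SD under the median of all tested compounds, cut at about 3.7% in these data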;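 further: PTEN knockout HCT116 line with beta catenin targeted HCT116 as companion control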
# Numbers without * were called inactive; · = not tested or not shown.
SMILES,HUVEC inhibit,bCat KO growth,H69AR inhibit,Fibroblast inh,PTEN del growth
Cc1nn(Cc2ccc(Cl)cc2)c(C)c1NC(=O)Cn1nc([N+](=O)[O-])c(Cl)c1C,·,89,·,·,84
COc1ccc(N2C(=O)CC(N3CCN(c4ccc(S(C)(=O)=O)cc4)CC3)C2=O)cc1 (stereo not drawn),97,100,82,98,100
CCOC(=O)c1ccccc1NC(=O)Cn1c(-c2nonc2N)nc2ccccc21,38,17,27*,47*,15
O=C(Nc1ncnc2sc3c(c12)CCCCC3)c1ccc(F)cc1,81,55,40*,74,57
O=C(CN1CCCC(O)C1)N1c2ccccc2Sc2ccc(C(F)(F)F)cc21 (stereo not drawn),97,94,109,95,91
O=C(CSc1nnc(-c2cccnc2)n1-c1ccccc1)Nc1ccccc1,97,86,85,101,101
COc1ccc(C)cc1NC(=O)c1nnn(Cc2cc(C)ccc2C)c1N,78,69,87,89,74
CCC(C)Nc1nc(-c2cccc(OC)c2O)nc2ccccc12 (stereo not drawn),55,2.5*,4.9*,75,2.1*
O=C1c2[nH]nc(-c3ccccc3O)c2C(c2cccc(Cl)c2)N1Cc1ccco1 (stereo not drawn),4.9*,62,0.8*,88,49
OC(COCc1ccc(Cl)cc1)CN1CCN(CC(O)COCc2ccc(Cl)cc2)CC1 (stereo not drawn),34,5.5*,56,80,6
NS(=O)(=O)c1ccc(N/N=C2/CCCCC2C2CCCCC2)c([N+](=O)[O-])c1 (stereo not drawn),·,1.7*,·,·,2.5*
COC(=O)c1ccccc1NC(=O)C1CC(=O)N(c2ccc(C)cc2)C1 (stereo not drawn),76,66,35*,96,58
Cc1cnc(C(=O)Nc2ccc(N3CCN(C(=O)OC(C)(C)C)CC3)cc2)cn1,72,16,28*,60,12
Cc1nn(-c2ccccc2)c2c1/C(=N/O)CC(C)(C)C2,106,87,30*,97,80
CCNC(=S)N(CCc1ccccc1C)Cc1cc2cc(OC)c(OC)cc2[nH]c1=O,·,78,·,·,87
CCOC(=O)c1c2ccc(OCC(=O)N/N=C/c3ccc(Cl)cc3)cc2n2ccccc12,·,1.8*,·,·,2.3*
O=C(c1ccc(CN2CCc3ccccc3C2)cc1)N1CCCCC1,90,73,91,90,81
O=c1ccc2cc3c([nH]c4ccc(Br)cc43)oc-2c1O,101,98,23*,87,100
CCOC(=O)c1cc2sc(C)cc2n1CC(=O)N(CC)CC,104,85,86,106,80
CCCN(CCC)S(=O)(=O)c1ccc(C(=O)Nc2nnc(-c3cccc(OC)c3)o2)cc1,1.7*,10,16*,12*,10
c1ccc(Cn2ncc3c2ncn2nc(-c4ccncc4)nc32)cc1,98,·,85,99,·
Nc1nc(Nc2ccc(Cl)cc2)nc2ccccc12,56,17,21*,81,22
CCOc1cccc(C(=O)Nc2ccc3oc(Cc4ccc(Cl)cc4)nc3c2)c1,73,34,24*,85,45
C=CCn1c(SCC(=O)c2[nH]c(C)c(C(C)=O)c2C)nnc1-c1ccncc1,111,80,87,108,78
COc1ccc(-n2ncc3c(N4CCCCC4)ncnc32)cc1,66,75,39*,82,76
SMILES,HUVEC inhibit,bCat KO growth,H69AR inhibit,Fibroblast inh,PTEN del growth
CCOC(=O)c1cnc(-n2nc(C)cc2C)nc1NCCO,109,92,84,97,113
Cc1coc(NC(=O)CSc2nc(-c3ccncc3)cc(C(F)(F)F)c2C#N)n1,88,92,38*,99,82
O=S(=O)(c1ccc2c(c1)OCCO2)N1CCC(c2nc3ccccc3s2)CC1,81,79,102,93,75
O=C(COc1ccccc1)Nc1nc2ccccc2[nH]1,102,99,102,99,99
Nc1nc(-c2ccccc2)cc(N2CCCCC2)n1,57,12,23*,56,13
Clc1ccc(Cn2ncc3c(NCc4ccccc4)ncnc32)cc1,57,34,22*,55,31
CCCOc1ccc2c(=O)c(N3C(=O)c4ccccc4C3=O)c(C)oc2c1,95,93,92,96,85
Cc1nc(NCc2ccco2)c(C#N)c2c1COC(C)(C)C2,107,95,84,102,93
CC(=O)c1c(C)nc(-c2ccc3c(c2)OCO3)n1O,81,92,84,105,93
Cc1ccc(C(=O)NC(NCc2ccco2)C(Cl)(Cl)Cl)cc1 (stereo not drawn),·,89,·,·,88
CC(=O)C(Sc1nc(-c2ccco2)nc2c1c(=O)n(C)c(=O)n2C)C(=O)N(C)C (stereo not drawn),97,·,75,95,·
CCOc1ccccc1NC(=O)CN(c1cc(C)cc(C)c1)S(=O)(=O)c1c(C)noc1C,91,95,73,93,86
Cc1csc2c(=O)n3c(nc12)CCCCC3,99,99,100,97,100
CCCCN(CC)S(=O)(=O)c1ccc(C(=O)Nc2nnc(-c3ccccc3Cl)o2)cc1,3.3*,16,27*,75,16
CCCCn1c(SCC(=O)Nc2sc3c(c2C(N)=O)CCC3)nnc1-c1ccccc1,78,·,25*,94,·
OCCN1CCN(c2nc(-c3ccccc3)c3cc(Cl)ccc3n2)CC1,34,73,8.3*,94,71
O=c1cc(Nc2ccc3c(c2)OCCO3)[nH]c(=O)n1Cc1ccc(F)cc1,85,91,96,94,86
CCc1cccc(CC)c1NC(=S)NC(C)c1ccccc1 (stereo not drawn),·,35,·,·,38
COc1cc2c(cc1OC)C(c1ccc(-c3ccc(Cl)c(Cl)c3)o1)=NCC2,65,4.1*,19*,71,2.8*
O=C(N/N=C/C=C/c1ccco1)c1cccnc1,98,89,85,105,85
CCOc1ccccc1C1CC(=O)Nc2cc3c(cc21)OCCO3 (stereo not drawn),51,17,30*,61,16
COc1ccc(C2C(=O)N(CCc3ccccc3)CC(=O)N2C2CCCC2)cc1 (stereo not drawn),89,81,35*,87,69
O=C(Nc1ccc(N2CCOCC2)c(Cl)c1)c1cc(F)c(F)cc1Cl,97,65,72,105,58
CCCSc1nnc(Sc2nnnn2-c2ccccc2)s1,7.6*,9,5.4*,52,6
CCOC(=O)c1cccc(NC(=O)CSc2nc3ccccc3c(=O)n2CC)c1,70,81,40*,79,80
SMILES,HUVEC inhibit,bCat KO growth,H69AR inhibit,Fibroblast inh,PTEN del growth
CCOc1ccc(NCc2cc3c(C(C)(C)C)nn(-c4ccccc4)c3[nH]c2=O)cc1,·,2.3*,·,·,1.2*
C=CCNC(=O)CN(c1ccccc1OCC)S(=O)(=O)c1ccc(C)cc1,102,99,88,93,99
COc1ccc(-c2noc(CN3CCC(Cc4ccccc4)CC3)n2)cc1,121,85,96,103,84
CCOC(=O)Cn1c(=O)c2c(nc(N3CCOCC3)n2C)n(C)c1=O,105,93,68,99,95
O=C(CCN1CCN(c2ccccc2F)CC1)c1ccc(Br)cc1,70,73,7.7*,86,62
CCOc1ccc(/C=C/C2=Cc3c(sc(NC(=O)CSc4n[nH]c(N)n4)c3C#N)C(C)(C)C2)cc1,3.6*,28,1.8*,48*,20
